The results in this text go back to ChEMBL document CHEMBL4406821, “Novel dual inhibitors targeting CDK4 and VEGFR2 synergistically suppressed cancer progression and angiogenesis” (Eur J Med Chem, 2019).

In assay [1] the target is Tyrosine-protein kinase receptor UFO (Homo sapiens) (UniProt P30530). Briefly: Inhibition of recombinant human AXL (473 to end residues) at 1 uM using KKSRGDYMTMQIG as substrate incubated for 40 mins in presence of [gamma-33P]-ATP by scintillation counting method relative to control. In a few lines: (§1)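 Kinase panel profiling at 1 μM performed by Eurofins KinaseProfiler; percent inhibition reported as mean of two independent experiments.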

The target of assay [2] is cAMP-dependent protein kinase catalytic subunit PRKX (Homo sapiens) (UniProt P51817). Briefly: Inhibition of recombinant human full length PrKX at 1 uM using RRRLSFAEPG as substrate incubated for 40 mins in presence of [gamma-33P]-ATP by scintillation counting method relative to control.
In assay [3] the target is Serine/threonine-protein kinase TAO2 (Homo sapiens) (UniProt Q9UL54). Briefly: Inhibition of recombinant human TAO2 (1 to 320 residues) at 1 uM using myelin basic protein as substrate incubated for 40 mins in presence of [gamma-33P]-ATP by scintillation counting method relative to control. In a few lines:
(§2)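 Tested at a single 1 uM in an outsourced commercial kinase-profiling panel, read as percent inhibition. Each value is the mean of two independent experiments.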

The test system of assay [4] is HUVEC. Put plainly: Antiproliferative activity against HUVEC cells assessed as reduction in cell viability measured upto 72 hrs by CCK8 assay. The assay is classed as functional, cell-based. Particulars: Homo sapiens. In a few lines:
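HUVECs, 3×10³ cells/well, kept in 1640 medium with 10% FBS at 37°C and 5% CO₂. Cells were treated at 20 or 40 nM or vehicle, and viability was read by CCK-8 (absorbance 450 nm) at 0, 12, 24, 36, 48, 60 and 72 h. Five replicates per sample.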
For orientation: Formazan colour is commonly taken as a measure of viable cells.

Assay [5] addresses Death-associated protein kinase 2 (Homo sapiens) (UniProt Q9UIK4). Briefly: Inhibition of recombinant full length human DAPK2 at 1 uM using calmodulin as substrate incubated for 40 mins in presence of [gamma-33P]-ATP by scintillation counting method relative to control. An outline of the steps:
as §1

Assay [6] concerns the target Discoidin domain-containing receptor 2 (Homo sapiens) (UniProt Q16832). Put plainly: Inhibition of recombinant human DDR2 (467 to end residues) at 1 uM using KKSRGDYMTMQIG as substrate incubated for 40 mins in presence of [gamma-33P]-ATP by scintillation counting method relative to control. An outline of the steps:
as §1

Assay [7] addresses STE20-like serine/threonine-protein kinase (Homo sapiens) (UniProt Q9H2G2). Briefly: Inhibition of recombinant human SLK (1 to 373 residues) at 1 uM using RLGRDKYKTLRQIRQ as substrate incubated for 40 mins in presence of [gamma-33P]-ATP by scintillation counting method relative to control.
The target in assay [8] is Myosin light chain kinase, smooth muscle (Homo sapiens) (UniProt Q15746). Put plainly: Inhibition of recombinant human MLCK (1425 to 1771 residues) at 1 uM using KKLNRTLSFAEPG as substrate incubated for 40 mins in presence of [gamma-33P]-ATP by scintillation counting method relative to control.
Assay [9] has as its system Epidermal growth factor receptor (Homo sapiens), P00533 [L861Q]. Put plainly: Inhibition of recombinant human EGFR L861Q mutant (696 to end residues) at 1 uM using poly(Glu, Tyr) 4:1 as substrate incubated for 40 mins in presence of [gamma-33P]-ATP by scintillation counting method relative to control.
Assay [10] has as its system Tyrosine-protein kinase BTK (Homo sapiens), Q06187 [R28H]. Briefly: Inhibition of recombinant full length human BTK R28H mutant at 1 uM using LSNLYHQGKFLQT as substrate incubated for 40 mins in presence of [gamma-33P]-ATP by scintillation counting method relative to control. An outline of the steps: as §2
Assay [11] concerns the target Inhibitor of nuclear factor kappa-B kinase subunit epsilon (Homo sapiens) (UniProt Q14164). Briefly: Inhibition of recombinant human full length IKKepsilon at 1 uM using casein as substrate incubated for 40 mins in presence of [gamma-33P]-ATP by scintillation counting method relative to control.
In assay [12] the target is Serine/threonine-protein kinase NLK (Homo sapiens) (UniProt Q9UBE8). Put plainly: Inhibition of recombinant human NLK (121 to end residues) at 1 uM using myelin basic protein as substrate incubated for 40 mins in presence of [gamma-33P]-ATP by scintillation counting method relative to control.
In assay [13] the test system is SiHa. Briefly: Antitumor activity against human SiHa cells xenografted in NOD/SCID BALB/c mouse assessed as reduction in tumor weight at 10 to 40 mg/kg, po administered for 21 days. The assay is classed as functional, organism-based. Background: A xenograft is tissue or cells of one species grown in another, often human tumour cells in immunodeficient mice.
Assay [14] relates to Mitogen-activated protein kinase 14 (Homo sapiens), Q16539 [T106M]. Put plainly: Inhibition of recombinant human full length SAPK2a T106M mutant at 1 uM using myelin basic protein as substrate incubated for 40 mins in presence of [gamma-33P]-ATP by scintillation counting method relative to control. An outline of the steps: as §2
Assay [15] has as its target Casein kinase 2 (Homo sapiens) (UniProt P67870+P68400+P19784+Q8NEV1). Briefly: Inhibition of recombinant full length human CK2 expressed in insect Sf21 cells at 1 uM using CK2 substrate peptide as substrate incubated for 40 mins in presence of [gamma-33P]-ATP by scintillation counting method relative to control. In a few lines:
as §1

Assay [16] concerns T47D. Put plainly: Induction of apoptosis in human T47D cells assessed as decrease in Bcl2 expression at 20 to 40 nM incubated for 48 hrs by Western blot analysis. It counts as functional, cell-based. An outline of the steps: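 Cancer cells were exposed to graded concentrations for 48 h, washed three times in PBS and lysed in RIPA buffer. Immunoblots were probed with anti-Rb, anti-phospho-Rb, anti-Ki67 and anti-Bcl-2, each at 1:1000. β-actin served as loading control.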

For assay [17], the system named is Serine/threonine-protein kinase Chk2 (Homo sapiens), O96017 [I157T]. Put plainly: Inhibition of recombinant human CHK2 I157T mutant (5 to end residues) at 1 uM using KKKVSRSGLYRSP as substrate incubated for 40 mins in presence of [gamma-33P]-ATP by scintillation counting method relative to control. An outline of the steps:
as §1

The target of assay [18] is Serine/threonine-protein kinase Nek6 (Homo sapiens) (UniProt Q9HC98). Put plainly: Inhibition of recombinant human NEK6 (2 to end residues) at 1 uM using FLAKSFGSPNRAYKK as substrate incubated for 40 mins in presence of [gamma-33P]-ATP by scintillation counting method relative to control.
Assay [19] deals with RAF proto-oncogene serine/threonine-protein kinase (Homo sapiens) (UniProt P04049). Briefly: Inhibition of recombinant human cRaf (306 to end residues) at 1 uM using unactive MEK1 as substrate incubated for 40 mins in presence of [gamma-33P]-ATP by scintillation counting method relative to control.
Assay [20] deals with SiHa. Put plainly: Induction of cell cycle arrest in human SiHa cells assessed as decrease in cell accumulation in S phase at 40 to 80 nM incubated for 36 hrs by propidium iodide staining based flow cytometry. The assay is classed as functional. An outline of the steps:
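Cells were treated with graded concentrations for 36 h, then fixed overnight in 70% ice-cold ethanol at 4°C and resuspended in PBS. Staining used 50 µg/ml PI plus 5 µg/ml RNase at 37°C for 30 min. DNA content was analysed by FACS to give G0/G1, S and G2/M fractions.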
(Flow cytometry measures light scatter and fluorescence of single cells or particles in a stream.)

Assay [21] deals with Vascular endothelial growth factor receptor 2 (Homo sapiens, UniProt P35968). Particulars: HUVEC, 40 nM.

A word on the inhibition: it is the percentage by which the read-out fell short of the control.

Calls of active or inactive are those of the source. The calls are words filed in the database; no cut-off is given here.

Sequence of Serine/threonine-protein kinase Chk2 (Homo sapiens), O96017 [I157T] (O96017 whole entry I157T): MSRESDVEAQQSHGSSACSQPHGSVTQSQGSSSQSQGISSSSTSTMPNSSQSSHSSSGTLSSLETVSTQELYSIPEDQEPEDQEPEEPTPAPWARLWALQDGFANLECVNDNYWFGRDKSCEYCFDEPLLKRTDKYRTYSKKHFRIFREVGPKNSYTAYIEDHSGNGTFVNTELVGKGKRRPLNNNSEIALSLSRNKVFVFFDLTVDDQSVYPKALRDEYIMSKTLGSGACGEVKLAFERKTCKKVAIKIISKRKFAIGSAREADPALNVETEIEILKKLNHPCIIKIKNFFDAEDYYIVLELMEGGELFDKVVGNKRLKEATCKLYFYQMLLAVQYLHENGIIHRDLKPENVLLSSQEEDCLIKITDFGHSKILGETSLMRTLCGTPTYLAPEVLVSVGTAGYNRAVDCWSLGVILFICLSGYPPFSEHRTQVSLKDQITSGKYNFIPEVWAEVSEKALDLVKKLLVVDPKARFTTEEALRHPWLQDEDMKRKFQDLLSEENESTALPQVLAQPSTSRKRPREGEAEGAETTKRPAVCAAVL
Sequence of Tyrosine-protein kinase BTK (Homo sapiens), Q06187 [R28H] (Q06187 whole entry R28H): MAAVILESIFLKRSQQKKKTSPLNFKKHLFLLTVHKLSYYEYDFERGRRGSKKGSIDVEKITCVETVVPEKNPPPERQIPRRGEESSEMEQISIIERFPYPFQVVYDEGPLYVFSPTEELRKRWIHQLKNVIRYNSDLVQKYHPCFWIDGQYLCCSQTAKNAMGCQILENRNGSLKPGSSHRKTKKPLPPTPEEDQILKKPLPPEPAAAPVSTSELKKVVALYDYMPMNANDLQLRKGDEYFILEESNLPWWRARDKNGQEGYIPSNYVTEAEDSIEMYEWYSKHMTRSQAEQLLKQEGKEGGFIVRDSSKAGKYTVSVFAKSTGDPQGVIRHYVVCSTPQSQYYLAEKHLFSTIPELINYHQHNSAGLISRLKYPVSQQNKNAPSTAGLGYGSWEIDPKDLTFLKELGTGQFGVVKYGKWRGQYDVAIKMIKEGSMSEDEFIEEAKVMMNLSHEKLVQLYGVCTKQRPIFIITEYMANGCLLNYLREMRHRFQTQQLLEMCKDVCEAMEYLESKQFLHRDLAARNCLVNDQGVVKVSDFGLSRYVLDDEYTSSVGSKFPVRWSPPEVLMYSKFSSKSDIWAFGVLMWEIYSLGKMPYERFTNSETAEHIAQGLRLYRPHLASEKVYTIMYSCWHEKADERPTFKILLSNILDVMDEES
Sequence of Epidermal growth factor receptor (Homo sapiens), P00533 [L861Q] (P00533 whole entry L861Q): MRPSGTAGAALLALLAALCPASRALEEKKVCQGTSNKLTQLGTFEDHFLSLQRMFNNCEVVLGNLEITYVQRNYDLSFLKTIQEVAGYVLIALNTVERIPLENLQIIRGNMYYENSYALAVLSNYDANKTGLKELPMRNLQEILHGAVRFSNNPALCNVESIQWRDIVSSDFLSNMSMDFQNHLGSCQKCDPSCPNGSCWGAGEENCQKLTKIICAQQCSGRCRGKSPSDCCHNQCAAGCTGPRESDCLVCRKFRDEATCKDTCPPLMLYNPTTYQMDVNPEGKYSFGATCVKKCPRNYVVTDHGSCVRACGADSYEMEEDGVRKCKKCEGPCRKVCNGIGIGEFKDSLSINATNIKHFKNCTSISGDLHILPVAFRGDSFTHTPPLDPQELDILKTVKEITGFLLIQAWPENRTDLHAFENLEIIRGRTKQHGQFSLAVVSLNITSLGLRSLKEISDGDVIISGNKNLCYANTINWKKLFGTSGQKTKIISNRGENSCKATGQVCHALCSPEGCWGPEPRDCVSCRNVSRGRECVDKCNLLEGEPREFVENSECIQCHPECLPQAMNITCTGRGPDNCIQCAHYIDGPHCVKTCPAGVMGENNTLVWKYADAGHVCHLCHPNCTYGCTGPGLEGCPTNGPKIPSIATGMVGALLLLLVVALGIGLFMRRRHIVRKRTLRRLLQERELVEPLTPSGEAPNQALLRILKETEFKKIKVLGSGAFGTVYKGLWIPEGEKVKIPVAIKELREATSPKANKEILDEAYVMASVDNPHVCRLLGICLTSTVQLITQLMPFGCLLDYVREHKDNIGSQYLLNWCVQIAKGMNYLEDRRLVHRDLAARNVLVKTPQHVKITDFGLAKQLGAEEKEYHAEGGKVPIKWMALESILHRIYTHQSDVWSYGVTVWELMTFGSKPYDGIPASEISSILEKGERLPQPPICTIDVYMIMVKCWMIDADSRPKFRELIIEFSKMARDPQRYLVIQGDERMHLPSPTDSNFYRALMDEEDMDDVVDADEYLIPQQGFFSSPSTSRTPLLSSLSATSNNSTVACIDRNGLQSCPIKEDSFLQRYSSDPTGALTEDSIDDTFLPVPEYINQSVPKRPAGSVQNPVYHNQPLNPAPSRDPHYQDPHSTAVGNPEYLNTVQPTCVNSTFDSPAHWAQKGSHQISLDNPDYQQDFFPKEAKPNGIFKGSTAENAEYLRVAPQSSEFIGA
Sequence of Mitogen-activated protein kinase 14 (Homo sapiens), Q16539 [T106M] (Q16539 whole entry T106M): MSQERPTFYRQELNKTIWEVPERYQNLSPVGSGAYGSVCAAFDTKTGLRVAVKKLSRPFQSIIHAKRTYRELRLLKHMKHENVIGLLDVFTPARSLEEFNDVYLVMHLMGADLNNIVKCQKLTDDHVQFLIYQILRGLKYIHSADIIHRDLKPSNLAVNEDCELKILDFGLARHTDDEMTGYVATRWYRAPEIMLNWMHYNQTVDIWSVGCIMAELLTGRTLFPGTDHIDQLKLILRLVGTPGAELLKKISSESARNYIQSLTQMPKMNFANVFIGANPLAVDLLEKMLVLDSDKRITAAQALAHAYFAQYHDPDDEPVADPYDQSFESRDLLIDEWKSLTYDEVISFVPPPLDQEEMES
Sequence of RAF proto-oncogene serine/threonine-protein kinase (Homo sapiens) (P04049 whole entry): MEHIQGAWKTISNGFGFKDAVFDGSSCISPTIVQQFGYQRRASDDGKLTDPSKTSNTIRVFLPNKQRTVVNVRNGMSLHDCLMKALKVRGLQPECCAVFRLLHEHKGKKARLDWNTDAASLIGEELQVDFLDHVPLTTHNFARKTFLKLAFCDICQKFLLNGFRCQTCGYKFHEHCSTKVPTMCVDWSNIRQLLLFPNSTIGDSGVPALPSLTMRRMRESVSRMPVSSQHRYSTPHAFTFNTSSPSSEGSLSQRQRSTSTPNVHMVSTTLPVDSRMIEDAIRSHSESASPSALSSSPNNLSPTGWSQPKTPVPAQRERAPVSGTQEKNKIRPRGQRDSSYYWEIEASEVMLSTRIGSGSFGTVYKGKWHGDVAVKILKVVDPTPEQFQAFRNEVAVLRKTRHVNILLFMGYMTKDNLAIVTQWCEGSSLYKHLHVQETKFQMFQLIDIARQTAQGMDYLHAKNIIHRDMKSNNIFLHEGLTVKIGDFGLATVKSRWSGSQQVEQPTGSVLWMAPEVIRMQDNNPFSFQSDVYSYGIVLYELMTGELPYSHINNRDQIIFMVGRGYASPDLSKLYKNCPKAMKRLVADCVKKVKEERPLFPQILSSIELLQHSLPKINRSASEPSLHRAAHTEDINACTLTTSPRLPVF
Sequence of Death-associated protein kinase 2 (Homo sapiens) (Q9UIK4 whole entry, looked up): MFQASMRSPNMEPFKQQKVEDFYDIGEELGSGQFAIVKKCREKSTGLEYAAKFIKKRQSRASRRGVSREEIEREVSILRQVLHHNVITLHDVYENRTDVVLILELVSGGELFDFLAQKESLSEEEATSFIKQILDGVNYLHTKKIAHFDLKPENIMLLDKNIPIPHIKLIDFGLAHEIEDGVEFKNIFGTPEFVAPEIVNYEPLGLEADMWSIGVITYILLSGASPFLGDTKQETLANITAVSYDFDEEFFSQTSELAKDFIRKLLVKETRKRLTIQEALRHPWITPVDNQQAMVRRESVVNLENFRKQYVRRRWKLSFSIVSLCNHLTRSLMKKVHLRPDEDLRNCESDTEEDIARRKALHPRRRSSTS
Sequence of Inhibitor of nuclear factor kappa-B kinase subunit epsilon (Homo sapiens) (Q14164 whole entry): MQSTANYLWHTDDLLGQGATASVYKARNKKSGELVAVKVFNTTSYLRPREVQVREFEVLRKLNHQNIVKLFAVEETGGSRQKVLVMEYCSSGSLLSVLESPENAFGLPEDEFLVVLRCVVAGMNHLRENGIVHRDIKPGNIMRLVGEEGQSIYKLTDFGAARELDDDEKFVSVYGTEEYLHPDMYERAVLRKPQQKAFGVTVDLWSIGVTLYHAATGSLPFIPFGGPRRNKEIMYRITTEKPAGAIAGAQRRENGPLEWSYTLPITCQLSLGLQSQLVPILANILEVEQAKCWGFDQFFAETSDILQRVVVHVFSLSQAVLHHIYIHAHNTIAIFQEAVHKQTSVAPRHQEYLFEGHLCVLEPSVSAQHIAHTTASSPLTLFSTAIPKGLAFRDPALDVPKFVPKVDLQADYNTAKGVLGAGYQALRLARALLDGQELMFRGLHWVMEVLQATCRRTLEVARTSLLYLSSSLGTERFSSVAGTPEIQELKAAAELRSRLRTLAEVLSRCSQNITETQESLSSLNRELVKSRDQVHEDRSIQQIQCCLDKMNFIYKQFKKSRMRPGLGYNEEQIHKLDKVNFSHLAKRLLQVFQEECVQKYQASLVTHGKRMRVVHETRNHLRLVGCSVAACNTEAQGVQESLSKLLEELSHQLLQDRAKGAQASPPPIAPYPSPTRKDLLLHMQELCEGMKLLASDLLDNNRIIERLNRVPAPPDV
Sequence of Serine/threonine-protein kinase Nek6 (Homo sapiens) (Q9HC98 whole entry): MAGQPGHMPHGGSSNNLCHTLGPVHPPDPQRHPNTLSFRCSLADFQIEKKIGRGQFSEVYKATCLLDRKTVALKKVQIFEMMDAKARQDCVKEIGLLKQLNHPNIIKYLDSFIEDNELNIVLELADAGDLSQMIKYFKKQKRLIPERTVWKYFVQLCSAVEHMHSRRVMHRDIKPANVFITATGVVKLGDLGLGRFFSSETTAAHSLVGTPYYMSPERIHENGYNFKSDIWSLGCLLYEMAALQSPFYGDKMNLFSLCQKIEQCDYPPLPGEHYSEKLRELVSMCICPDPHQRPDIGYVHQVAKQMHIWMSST

`Cc1ccc(NC(=O)C2(C(=O)Nc3ccc(Nc4ncc(F)c(-c5cc(F)c6nc(C)n(C(C)C)c6c5)n4)cc3)CC2)cc1`: the inhibition was 65% in assay [1]; 43% in assay [2]; 0% in assay [3]; “Dose-dependent effect” in assay [4]; 10% in assay [5]; 55% in assay [6]. The inhibition in assay [7] stood at 90%; in assay [8], 21%; in [9], 34%; in assay [10] it was 0%; in assay [11] it was 47%; in assay [12], 44%. Moreover, the inhibition was 60% in assay [14]; 56% in [15]; 24% in assay [17]; 2% in [18]; 31% in assay [19]. Besides, the inhibition entry in assay [13] is “Active”. The outcome in assay [16] and in assay [20] was Active.

With `COc1cc2nccc(Oc3ccc(NC(=O)C4(C(=O)Nc5ccc(F)cc5)CC4)cc3)c2cc1OC` [CABOZANTINIB], in assay [21], the inhibition entry was “Active”.
